Compound activity (PubChem BioAssay)
Sampled rows, rich in hits. Any-hit rate of the full collection: about 2.6%.
PAD4 inh – human PAD4 inhibitors, primary screen, biochemical, fluorescence polarization, 1536-well format | Protein-arginine deiminase type-4 (Homo sapiens), Q9UM07 | recombinant PAD4, RCA probe fluorescence polarization | inhibition, % at 6.36 µM | hit rate 0.41% among 330,000 | AID 485272, 2010;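 active = percent inhibition above a cutoff equal to the mean of all tested compounds plus 3 SD, cut at about 15% in these data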;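 also: 0% = PAD4 with RCA probe and DMSO and 100% = probe without PAD4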
Target sequence (Q9UM07 whole entry, looked up): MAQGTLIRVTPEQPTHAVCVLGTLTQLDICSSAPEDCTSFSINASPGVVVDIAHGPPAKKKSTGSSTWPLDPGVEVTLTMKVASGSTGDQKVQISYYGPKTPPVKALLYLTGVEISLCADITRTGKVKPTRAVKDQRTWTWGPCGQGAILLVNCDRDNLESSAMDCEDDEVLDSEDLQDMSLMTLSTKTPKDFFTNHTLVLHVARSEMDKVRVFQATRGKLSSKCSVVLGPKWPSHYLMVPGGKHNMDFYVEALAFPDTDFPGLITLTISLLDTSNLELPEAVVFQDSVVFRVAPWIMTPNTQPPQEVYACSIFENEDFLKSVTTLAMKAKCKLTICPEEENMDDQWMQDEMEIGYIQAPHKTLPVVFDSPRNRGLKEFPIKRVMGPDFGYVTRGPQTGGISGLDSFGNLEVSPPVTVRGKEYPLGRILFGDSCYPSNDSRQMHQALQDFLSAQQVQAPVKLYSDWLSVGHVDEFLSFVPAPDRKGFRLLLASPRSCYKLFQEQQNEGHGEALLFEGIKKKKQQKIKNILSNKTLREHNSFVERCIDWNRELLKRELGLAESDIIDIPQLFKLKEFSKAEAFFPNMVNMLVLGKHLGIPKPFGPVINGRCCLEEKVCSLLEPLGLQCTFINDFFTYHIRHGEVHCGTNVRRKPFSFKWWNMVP
Apaf1 inhib – inhibitors of human Apaf-1 apoptosome, primary screen, biochemical, DEVD-Rh110 fluorescence, uHTS; Apoptotic protease-activating factor 1 (Homo sapiens), O14727; reconstituted apoptosome caspase-3 activity; inhibition, % at 20 µM; hit rate 0.71% among 330,000; AID 489030, 2010; active = inhibition of at least 40% at 20 µM;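 also: plate controls were DMSO wells for no effect and DEVD-CHO caspase inhibitor wells for full effect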
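System: reconstituted apoptosome with Apaf-1, cytochrome c, caspase-9, procaspase-3, dATP; Signal: Rh110 fluorescence intensity; Schedule: 30 min compound preincubation, 50 min activation, room temperature; Reagent: cytochrome c trigger plus (Z-DEVD)2-Rh110 caspase-3 substrate.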
GSTO1 inh – inhibitors of recombinant GSTO1, primary screen, counter-screen for RBBP9 inhibitor project, biochemical, fluorescence polarization; Glutathione S-transferase omega-1 (Homo sapiens), P78417; activity-based probe fluorescence polarization; inhibition, % at 5.96 µM; hit rate 1.1% among 300,000; AID 1974, 2009;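 active = inhibition above the campaign mean inhibition plus 3 SD, cut at about 35% in these data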;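 also: 0% = GSTO1-1 with DMSO and 100% = wells lacking GSTO1-1 enzyme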
PRMT1 inh – PRMT1 methyltransferase inhibitors, primary screen, biochemical, fluorescence polarization | Protein arginine N-methyltransferase 1 (Homo sapiens), Q99873 | recombinant PRMT1, activity-based probe fluorescence polarization | inhibition, % at 2.79 µM | hit rate 1.3% among 370,000 | AID 652257, 2013;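 active = inhibition above about 21% made by adding two undisclosed values, limit read from the data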
TDP2 inh – human TDP2 enzyme inhibitors, primary screen, biochemical, epi absorbance, recombinant enzyme | hit rate 0.34% among 370,000 | AID 720702, 2013 | Tyrosyl-DNA phosphodiesterase 2 (Homo sapiens), O95551 | T5PNP hydrolysis, p-nitrophenol absorbance 415 nm | inhibition, % at 12.8 µM;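 active = inhibition above the mean of all tested compounds plus 3 SD, set per campaign, cut at about 25% in these data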;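 also: 0% = DMSO with enzyme and 100% = buffer with substrate but no TDP2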
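Material: recombinant human TDP2; quantity: TDP2 enzyme at 120 nM final; medium: Tris-HCl pH 7.5 with MgCl2; compound: single concentration, 12.8 µM nominal, with 1% DMSO; incubation: 2 h enzyme incubation at 37 °C; signal: epi absorbance; measure: percent inhibition; benchmarks: high control without enzyme, low control DMSO plus TDP2; repeats: singlicate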
TDP2 confirm – human TDP2 enzyme inhibitors, retest, confirmation, biochemical, epi absorbance, recombinant enzyme; hit rate 22% among 1,100; shares compounds with TDP2 inh; absorbance read-out; inhibition, % at 12.8 µM; in the data active = inhibition above about 25%;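 also: 0% = vehicle with enzyme and 100% = no enzyme buffer only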
An asterisk follows results filed as active; . = no result given; ! = repeats disagree.

SMILES	PAD4 inh	Apaf1 inhib	GSTO1 inh	PRMT1 inh	TDP2 inh	TDP2 confirm
Cc1ccc2cc(C#N)c(SCc3nnc(-c4ccccc4[N+](=O)[O-])o3)nc2c1	2	18	3	-3	5	.
CCCCn1c(N)c(N(CC(C)C)C(=O)c2cccc(OCc3ccccc3)c2)c(=O)[nH]c1=O	-1	13	-3	0	25*	-4
Cc1ccc(Cn2ccsc2=NC(=O)COC(=O)c2ccc(NC(=O)CC#N)cc2)cc1	-17	10	-76	0	6	.
Cc1cnc(CNC(=O)CC2C(=O)NCCN2Cc2cccc(F)c2F)cn1 (centres undefined)	2	2	16	3	25*	-3
CC(=O)c1ccc(NC(=O)N2CCc3ccccc3C2)cc1	-1	10	-1	1	27*	6
CC(=O)Nc1ccc(S(=O)(=O)N2CCC(NC(=O)C(Cc3cccc(F)c3)NC(C)=O)CC2)cc1 (centres undefined)	2	-1	6	-2	28*	3
COCCNC(=O)/C(C#N)=C/c1c(N2CCN(C)CC2)nc2c(C)cccn2c1=O	-1	1	2	4	-11	.
CCCN1C(C)C(C(=O)OCC)=CN(Cc2cccc(I)c2)S1(=O)=O (centres undefined)	0	21	.	.	.	.
O=C1NNC(c2ccccc2)=N/C1=C\c1ccccc1Cl	.	.	.	-1	56*	62*
CC1CCN(C2CCN(C(=O)c3ccccc3F)CC2)CC1	-2	-16	7	-1	28*	8
CCCn1nc2cc(C(=O)NCc3ccc(OC)cc3)ccc2c1OCC	1	1	5	2	38*	-3
O=C(/C=C/c1ccc(Br)cc1)NC(=O)c1ccccc1O	-1	17	-4	2	-9	.
Cc1cc(C)c(OCCOCCN2CCN(C)CC2)c(Cl)c1	3	-13	2	0	29*	11
O=C(O)c1ccccc1NCc1ccco1	4	1	1	0	16	.
Nc1ccc(C#Cc2ccc3c(=O)c4ccccc4oc3c2)cc1	-10	3	-11	4	27*	-3
CC1=NN(c2ccccc2)C(=O)C1=C(C)C	7	38	35*	3	37*	12
COc1ccc([N+](=O)[O-])cc1CN1CCN(c2ncc(Cc3ccccc3)cn2)CC1	.	.	.	1	0	.
CCc1ccc(C(=O)NNC(=O)C2CSC3(C)CCC(=O)N23)cc1 (centres undefined)	-1	-6	15	-1	9	.
Oc1ccccc1N=Cc1sc2ccccc2c1Cl	-11	6	8	6	10	.
Cc1c(NC(=O)CN2CC(C)OC(C)C2)c(=O)n(-c2ccccc2)n1C (centres undefined)	6	-5	-7	-2	29*!	17
Cn1nccc1C(=O)N1CCC(Cc2ccccc2)CC1	-3	1	5	0	45*	3
O=C(O)COCC(=O)Nc1cc(C(F)(F)F)cc(C(F)(F)F)c1	-1	2	6	-3	26*	0
COC1=C(Nc2ccc(O)cc2)C(=O)c2ccccc2C1=O	-11	11	34	-3	48*	6
C#CCNC(=O)C[C@H]1C(=O)N(Cc2ccc(OC)cc2)C2=CCCCC[C@@]21C(=O)OC	.	.	.	-4	8	.
CN(C)c1cccc(C(=O)OCC(=O)NC2CCCC2)c1	-4	11	-2	-4	26*	6
SMILES	PAD4 inh	Apaf1 inhib	GSTO1 inh	PRMT1 inh	TDP2 inh	TDP2 confirm
Nc1nc2c(ncn2[C@@H]2O[C@H](C(=O)N[C@H](Cc3ccccc3)C(=O)NCc3ccccc3)[C@@H](O)[C@H]2O)c(=O)[nH]1	.	.	.	2	-8	.
C=CCOC(=O)Nc1nc(CCNC(=O)OC(C)(C)C)c(C(=O)O)s1	.	.	.	4	5	.
CCOC(=O)c1sc(NC(=O)CNCc2ccccn2)c(C(=O)OCC)c1C	-1	28	5	1	26*	0
COc1ccc(SN=C2C(C)=CC(=O)C=C2C)cc1	9	2	18	7	6	.
COC(=O)C1(C(=O)OC)C[C@H](c2ccc(OC)cc2)N(Cc2ccccc2OC)[C@@H]1c1cccs1	.	.	.	2	-2	.
COc1ccc(N(C(=O)Cn2nnc(-c3ccccc3F)n2)C(C(=O)NCC2CCCO2)c2ccc(Cl)cc2)cc1 (centres undefined)	-1	2	7	-3	26*	2
COCN(C#N)c1nc(N(C)C)nc(N(C)C)n1	-1	0	9	-2	29*	4
CCCCN1CC[C@@H](C)Oc2cc(Br)ccc2S1(=O)=O	.	.	.	3	3	.
CCc1cccc(NC(=O)c2sc3nc4n(c(=O)c3c2C)CCC4)c1	1	1	11	1	55*	9
Nn1c(SCc2cccc3ccccc23)nnc1-c1n[nH]c2c1CCC2	.	.	.	-9	11	.
NC(=O)c1cccc2ccccc12	-2	-17	8	-6	4	.
O=C(CC(C(=O)O)c1ccc(Cl)cc1)c1ccc(Br)cc1 (centres undefined)	-1	2	-2	-2	-5	.
Cc1[nH]n(-c2ccccc2)c(=O)c1S(=O)(=O)c1ccccc1	-14	10	29	11	49*	18
CCOc1ccc(S(=O)(=O)N2CCCCC2)cc1NC(=O)c1c(CC)noc1C	-7	15	5	-5	25*	-8
CC1CCN(CCOc2cc(Cl)ccc2Cl)CC1	0	-1	-5	0	25*	1
COc1ccc(N(C)C(=O)Nc2ccc3nsnc3c2)cc1	.	.	.	9	95*	7
O=C(NC(=O)c1ccccc1O)c1ccc2c(c1)CCO2	-5	-2	4	-1	25*	2
